Measurements: publication PMC6851657 (Clinical Pharmacology and Therapeutics, 2019)
Where two headings read alike, the source gives them in different places.

Key:
[1] = observed, ref Novartis data on file, cited from earlier work; for AUCinf / Cmax / t1/2: GM (CV%; range)
[2] = ref Novartis data on file, 5, cited from earlier work
[3] = molecular target: T1, CYP2C9 (Homo sapiens, UniProt P11712); type: in vitro ADME
Procedure, shortened: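 Genotype-specific hepatic intrinsic clearance (CLint,h) was back-calculated from population PK total plasma clearance for each CYP2C9 genotype (*1/*1, *1/*2, *1/*3, *2/*2, *2/*3, *3/*3). Clearance was assumed to be entirely CYP-mediated hepatic metabolism, with purely passive hepatocyte uptake. CLint,h was split across CYP2C9, 3A4, 2B6, 2C8 and 2C19 by in vitro phenotyping fm. fu(mic) was set to 1. Values served as SimCYP PBPK inputs.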

[4] = cited from earlier work; for t1/2 / AUCinf / Cmax / Tmax: observed; for t1/2: GM (CV%); for AUCinf / Cmax: GM (CV%; 90% CI); for Tmax: median (range)
[5] = day 28, observed, cited from earlier work; for AUC(0–24 h) / Cmin: GM (CV%); for Cmax: GM (CV%; 90% CI)
[6] = molecular target: T2, CYP2B6 (Homo sapiens, UniProt P20813); assay: Enzyme phenotyping, intrinsic clearance by retrograde calculation; type: in vitro ADME
T2 sequence (P20813 1-491): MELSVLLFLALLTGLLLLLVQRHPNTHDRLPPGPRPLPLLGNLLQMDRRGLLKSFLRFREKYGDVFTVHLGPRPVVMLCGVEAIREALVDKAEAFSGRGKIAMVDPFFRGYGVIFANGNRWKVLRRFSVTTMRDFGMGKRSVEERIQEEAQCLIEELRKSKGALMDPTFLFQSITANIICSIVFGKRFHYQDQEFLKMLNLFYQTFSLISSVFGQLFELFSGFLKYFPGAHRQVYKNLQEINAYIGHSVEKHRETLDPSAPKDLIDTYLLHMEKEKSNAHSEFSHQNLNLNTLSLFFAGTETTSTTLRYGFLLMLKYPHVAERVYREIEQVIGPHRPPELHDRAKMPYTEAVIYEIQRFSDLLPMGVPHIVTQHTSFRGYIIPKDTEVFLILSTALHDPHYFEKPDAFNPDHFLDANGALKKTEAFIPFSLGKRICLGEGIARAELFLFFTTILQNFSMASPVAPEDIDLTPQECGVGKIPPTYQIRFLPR

[7] = molecular target: T1, CYP2C9; settings: cited from earlier work
[8] = molecular target: T3, CYP2C8 (Homo sapiens, UniProt P10632); assay: Enzyme phenotyping, intrinsic clearance by retrograde calculation; type: in vitro ADME
T3 sequence (P10632 1-490): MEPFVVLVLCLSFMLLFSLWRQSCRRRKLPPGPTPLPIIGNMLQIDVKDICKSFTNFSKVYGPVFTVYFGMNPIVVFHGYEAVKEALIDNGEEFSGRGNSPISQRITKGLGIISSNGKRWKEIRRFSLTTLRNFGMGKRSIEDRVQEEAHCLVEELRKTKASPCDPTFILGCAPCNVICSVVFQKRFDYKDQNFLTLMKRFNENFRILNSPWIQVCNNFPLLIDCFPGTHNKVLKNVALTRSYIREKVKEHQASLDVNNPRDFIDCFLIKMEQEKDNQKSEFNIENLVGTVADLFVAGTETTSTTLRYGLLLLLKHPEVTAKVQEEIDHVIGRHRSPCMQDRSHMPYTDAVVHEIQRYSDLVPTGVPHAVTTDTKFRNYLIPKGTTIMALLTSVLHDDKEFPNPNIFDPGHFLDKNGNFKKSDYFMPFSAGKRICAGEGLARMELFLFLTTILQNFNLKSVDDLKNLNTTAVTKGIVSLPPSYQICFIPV

[9] = molecular target: CYP2C19 (Homo sapiens, UniProt P33261); assay: as above; type: in vitro ADME
[10] = molecular target: CYP3A4 (Homo sapiens, UniProt P08684); assay: as above; type: in vitro ADME
[11] = 0.3 mg solution p.o. single dose
[12] = 2.5 mg capsule p.o. single dose
[13] = 2.5 mg solution p.o. single dose
[14] = 17.5 mg capsule p.o. single dose

T1 sequence (P11712 whole entry): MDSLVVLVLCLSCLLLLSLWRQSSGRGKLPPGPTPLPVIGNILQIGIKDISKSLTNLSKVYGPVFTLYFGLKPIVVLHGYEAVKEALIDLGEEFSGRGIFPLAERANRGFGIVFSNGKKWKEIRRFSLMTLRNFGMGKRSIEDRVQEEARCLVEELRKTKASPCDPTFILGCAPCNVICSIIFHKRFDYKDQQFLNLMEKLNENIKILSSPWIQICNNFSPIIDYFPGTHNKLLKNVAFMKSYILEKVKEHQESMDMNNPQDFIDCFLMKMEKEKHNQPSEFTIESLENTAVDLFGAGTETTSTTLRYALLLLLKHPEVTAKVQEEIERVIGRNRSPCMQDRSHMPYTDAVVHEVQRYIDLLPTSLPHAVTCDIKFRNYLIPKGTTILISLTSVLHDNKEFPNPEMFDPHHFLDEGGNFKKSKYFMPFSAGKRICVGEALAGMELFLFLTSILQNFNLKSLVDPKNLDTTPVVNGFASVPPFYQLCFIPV
Chain of CYP3A4 (P08684 whole entry): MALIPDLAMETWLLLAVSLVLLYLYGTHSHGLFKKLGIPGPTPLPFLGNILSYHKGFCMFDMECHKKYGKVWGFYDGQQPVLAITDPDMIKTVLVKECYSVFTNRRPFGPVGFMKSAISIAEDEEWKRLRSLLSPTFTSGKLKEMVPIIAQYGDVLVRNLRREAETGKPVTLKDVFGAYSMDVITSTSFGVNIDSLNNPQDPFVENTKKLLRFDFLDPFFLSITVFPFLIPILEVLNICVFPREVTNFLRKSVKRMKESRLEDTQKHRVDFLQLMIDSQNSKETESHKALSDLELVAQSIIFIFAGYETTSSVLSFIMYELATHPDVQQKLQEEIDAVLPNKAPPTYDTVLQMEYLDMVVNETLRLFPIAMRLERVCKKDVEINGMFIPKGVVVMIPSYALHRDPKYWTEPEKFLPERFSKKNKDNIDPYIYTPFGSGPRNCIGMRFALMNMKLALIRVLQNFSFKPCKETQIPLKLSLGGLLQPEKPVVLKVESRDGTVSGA
Chain of CYP2C19 (P33261 whole entry): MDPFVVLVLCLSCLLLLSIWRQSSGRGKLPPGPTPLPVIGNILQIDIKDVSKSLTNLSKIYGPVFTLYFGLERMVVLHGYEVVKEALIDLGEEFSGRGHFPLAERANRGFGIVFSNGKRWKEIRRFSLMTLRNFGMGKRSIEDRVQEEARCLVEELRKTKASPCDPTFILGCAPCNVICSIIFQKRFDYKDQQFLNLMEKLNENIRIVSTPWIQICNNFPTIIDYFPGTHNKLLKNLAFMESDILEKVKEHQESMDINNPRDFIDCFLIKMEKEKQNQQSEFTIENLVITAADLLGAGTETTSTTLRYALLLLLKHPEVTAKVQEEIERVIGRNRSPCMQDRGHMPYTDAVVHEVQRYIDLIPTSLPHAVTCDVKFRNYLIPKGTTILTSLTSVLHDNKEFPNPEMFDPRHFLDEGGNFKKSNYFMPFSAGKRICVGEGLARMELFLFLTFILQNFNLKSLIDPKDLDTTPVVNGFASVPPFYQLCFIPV

CCc1cc(/C(C)=N/OCc2ccc(C3CCCCC3)c(C(F)(F)F)c2)ccc1CN1CC(C(=O)O)C1 [siponimod]
AUCinf ([1]; 0.25 mg i.v. single dose): 80.1 (25.6; 47.7–125) ng·hour/mL
Cmax ([1]; 0.25 mg i.v. single dose): 3.22 (19; 1.88–3.81) ng/mL
t1/2 ([1]; 0.25 mg i.v. single dose): 27.4 (22.5; 20.1–47.7) h
Tmax ([1]; 0.25 mg i.v. single dose, median (range)): 2.92 (2.92–2.92) h
AUCinf ([1]; 0.25 mg p.o. single dose): 67.4 (26; 39.8–105) ng·hour/mL
Cmax ([1]; 0.25 mg p.o. single dose): 1.71 (24; 0.920–2.30) ng/mL
t1/2 ([1]; 0.25 mg p.o. single dose): 26.7 (22; 17.2–43.8) h
lower total body clearance from plasma vs CYP2C9*1/*1 ([2]; CYP2C9*1/*3): 35–38%
lower total body clearance from plasma vs CYP2C9*1/*1 ([2]; CYP2C9*2/*2): 20%
lower total body clearance from plasma vs CYP2C9*1/*1 ([2]; CYP2C9*2/*3): 45–48%
lower total body clearance from plasma vs CYP2C9*1/*1 ([2]; CYP2C9*3/*3): 74%
fmCYP2C9 ([3]; CYP2C9*1/*1): 0.804
fmCYP2C9 ([3]; CYP2C9*1/*2): 0.788
fmCYP2C9 ([3]; CYP2C9*1/*3): 0.678
fmCYP2C9 ([3]; CYP2C9*2/*2): 0.727
fmCYP2C9 ([3]; CYP2C9*2/*3): 0.616
t1/2 [4, 11]: 33.21 (28) h
AUCinf [4, 11]: 89.3 (20; 79.2–99.4) ng·hour/mL
Cmax [4, 11]: 2.26 (6; 2.17–2.34) ng/mL
Tmax [4, 11]: 5 (4.00–8.00) h
t1/2 ([4]; 1 mg solution p.o. single dose): 45.7 (26) h
AUCinf ([4]; 1 mg solution p.o. single dose): 349 (28; 292–406) ng·hour/mL
Cmax ([4]; 1 mg solution p.o. single dose): 7.43 (42; 5.37–9.50) ng/mL
Tmax ([4]; 1 mg solution p.o. single dose): 5 (4.00–15.7) h
t1/2 [4, 12]: 29.3 (17) h
AUCinf [4, 12]: 745 (25; 632–858) ng·hour/mL
Cmax [4, 12]: 19.3 (19; 17.1–21.5) ng/mL
Tmax [4, 12]: 6 (4.00–8.00) h
t1/2 [4, 13]: 27.0 (22) h
AUCinf [4, 13]: 766 (36; 598–935) ng·hour/mL
Cmax [4, 13]: 21.9 (35; 16.7–27.0) ng/mL
Tmax [4, 13]: 4 (3.00–8.00) h
t1/2 ([4]; 5 mg capsule p.o. single dose): 31.3 (19) h
AUCinf ([4]; 5 mg capsule p.o. single dose): 1,260 (20; 1,149–1,384) ng·hour/mL
Cmax ([4]; 5 mg capsule p.o. single dose): 38.5 (21; 33.5–41.5) ng/mL
Tmax ([4]; 5 mg capsule p.o. single dose): 3 (2.00–8.00) h
t1/2 ([4]; 10 mg capsule p.o. single dose): 32.0 (17) h
AUCinf ([4]; 10 mg capsule p.o. single dose): 2,710 (14; 2,507–2,915) ng·hour/mL
Cmax ([4]; 10 mg capsule p.o. single dose): 77.3 (25; 64.8–89.7) ng/mL
Tmax ([4]; 10 mg capsule p.o. single dose): 5 (3.82–16.0) h
t1/2 [4, 14]: 42.3 (38) h
AUCinf [4, 14]: 4,230 (25; 3,666–4,792) ng·hour/mL
Cmax [4, 14]: 111 (32; 93.7–128.4) ng/mL
Tmax [4, 14]: 4 (2.00–8.00) h
t1/2 ([4]; 25 mg capsule p.o. single dose): 47.7 (20) h
AUCinf ([4]; 25 mg capsule p.o. single dose): 8,140 (24; 6,987–9,302) ng·hour/mL
Cmax ([4]; 25 mg capsule p.o. single dose): 217 (29; 180–254) ng/mL
Tmax ([4]; 25 mg capsule p.o. single dose): 3.50 (1.50–12.0) h
t1/2 ([4]; 75 mg capsule p.o. single dose): 56.7 (12) h
Cmax ([4]; 75 mg capsule p.o. single dose): 491 (51; 346–637) ng/mL
Tmax ([4]; 75 mg capsule p.o. single dose): 6 (2.00–24.00) h
elimination half‐life (t1/2), range [4]: 22 to 38 h
mean elimination half‐life (t1/2) [4]: ~ 30 hours
AUC(0–24 h) ([5]; 0.3 mg solution p.o. q.d.): 97.9 (19) ng·hour/mL
Cmin ([5]; 0.3 mg solution p.o. q.d.): 2.83 (27) ng/mL
Cmax ([5]; 0.3 mg solution p.o. q.d.): 5.13 (16; 4.76–5.86) ng/mL
AUC(0–24 h) ([5]; 1 mg solution p.o. q.d.): 282 (16) ng·hour/mL
Cmin ([5]; 1 mg solution p.o. q.d.): 7.74 (20) ng/mL
Cmax ([5]; 1 mg solution p.o. q.d.): 14.9 (10; 14.0–15.9) ng/mL
AUC(0–24 h) ([5]; 2.5 mg capsule p.o. q.d.): 692 (45) ng·hour/mL
Cmin ([5]; 2.5 mg capsule p.o. q.d.): 15.2 (120) ng/mL
Cmax ([5]; 2.5 mg capsule p.o. q.d.): 38.3 (37; 29.1–47.4) ng/mL
AUC(0–24 h) ([5]; 10 mg capsule p.o. q.d.): 2,580 (24) ng·hour/mL
Cmin ([5]; 10 mg capsule p.o. q.d.): 70.6 (29) ng/mL
Cmax ([5]; 10 mg capsule p.o. q.d.): 147 (24; 126–168) ng/mL
AUC(0–24 h) ([5]; 20 mg capsule p.o. q.d.): 6,370 (23) ng·hour/mL
Cmin ([5]; 20 mg capsule p.o. q.d.): 166 (88) ng/mL
Cmax ([5]; 20 mg capsule p.o. q.d.): 359 (17; 325–394) ng/mL
In vitro intrinsic clearance (CYP2B6) [6]: 0.733 µL/min/pmol
fmCYP2B6 ([6]; fraction metabolized): 0.004
fraction metabolized via CYP2C9 (fm,CYP2C9) ([7]; in vitro phenotyping data): 0.79
contribution of CYP2C9 to metabolism ([7]; in vitro phenotyping, normalized to 100%): 79.3%
CLint (CYP2C8) [8]: 2.941 µL/min/pmol
fmCYP2C8 ([8]; fraction metabolized): 0.017
fmCYP2C19 ([9]; fraction metabolized): 0.001
CLint (CYP2C19) ([9]; retrograde calculator from CL 3.12 L/hour, fu(mic) set to 1): 0.593 µL/min/pmol
CLint (CYP3A4) [10]: 5.607 µL/min/pmol
fmCYP3A4 ([10]; CYP2C9*1/*1): 0.175
fmCYP3A4 ([10]; CYP2C9*1/*2): 0.189
fmCYP3A4 ([10]; CYP2C9*1/*3): 0.287
fmCYP3A4 ([10]; CYP2C9*2/*2): 0.244
fmCYP3A4 ([10]; CYP2C9*2/*3): 0.343
fmCYP3A4 ([10]; fraction metabolized): 0.185
